Sampled rows, rich in hits. Any-hit rate of the full collection: about 3.5%.
RGS4 act = RGS4 potentiation or activation. HEK293 M3R/inducible RGS4, carbachol calcium flux Fluo4; hits give low values. B-score at 10 µM. hit rate 0.92% among 310,000. AID 463111;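 active = B-score of the integrated calcium signal more than 4 SD below the library mean, with starting fluorescence not abnormally high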;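 note: negative B-score means reduced calcium response which marks RGS4 activation or potentiation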
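System: HEK293 FlpIn-TREx cells, stable M3R, doxycycline-inducible RGS4. Timing: overnight RGS4 induction, 30 min dye load 37 °C, 20 min compound RT. Also added: carbachol, ECmax concentration. Measured by: Fluo4 fluorescence kinetic imaging of calcium. Evaluation: integrated calcium ratio converted to B score.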
MrgX1 antag = human MrgX1 receptor antagonism, primary screen. hit rate 1.3% among 310,000. MRGX1-HEK293 calcium flux, Fluo-4, BAM8-22 antagonism; hits give low values. B-score at 10 µM. Q96LB2. AID 588676;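 active = calcium-response B-score plate-corrected more than 3 library SD below zero, starting fluorescence within 5 deviations, no agonist response on first addition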;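 note: peak minus trough fluorescence over baseline after final BAM8-22 challenge near maximal dose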
Target sequence (Q96LB2 whole entry, looked up): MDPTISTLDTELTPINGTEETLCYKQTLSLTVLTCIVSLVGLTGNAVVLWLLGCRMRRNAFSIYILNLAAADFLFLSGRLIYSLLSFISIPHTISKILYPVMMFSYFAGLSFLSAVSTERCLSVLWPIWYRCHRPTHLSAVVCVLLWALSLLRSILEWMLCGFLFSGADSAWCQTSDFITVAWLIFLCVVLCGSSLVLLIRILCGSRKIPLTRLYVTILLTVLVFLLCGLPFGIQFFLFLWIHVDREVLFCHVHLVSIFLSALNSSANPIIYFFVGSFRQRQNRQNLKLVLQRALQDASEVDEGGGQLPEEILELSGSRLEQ
RGS4 inh = inhibitors of human RGS4 | P49798 | HEK293 M3R/RGS4 inducible, Fluo-4 calcium flux; hits give high values; triggered by carbachol at its EC20 | B-score at 10 µM | hit rate 0.45% among 310,000 | AID 463165;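 active = B-score, a plate-corrected calcium signal, over three deviations above library mean, with baseline fluorescence within five deviations of library mean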;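 note: RGS4 expression induced by doxycycline in cells with stable M3 receptor; B-score is computed from the integrated fluorescence ratio over baseline after carbachol; higher B-score means a larger calcium signal and so more RGS4 inhibition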
Target sequence (P49798 whole entry, looked up): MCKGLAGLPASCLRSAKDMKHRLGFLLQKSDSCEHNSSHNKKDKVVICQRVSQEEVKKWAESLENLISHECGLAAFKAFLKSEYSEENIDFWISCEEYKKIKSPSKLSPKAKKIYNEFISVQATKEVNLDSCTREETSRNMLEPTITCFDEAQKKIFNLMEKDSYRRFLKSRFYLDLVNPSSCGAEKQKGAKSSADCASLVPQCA
MrgX1 ag = agonists of human MrgX1 receptor; Q96LB2; MrgX1-HEK293 cells, Fluo-4 calcium fluorescence, agonist mode; hits give high values; B-score at 10 µM; hit rate 0.44% among 310,000; AID 588627;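 active = calcium response B-score plate-corrected fluorescence ratio at least 3 library SD, with starting fluorescence B-score inside 5 SD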
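Assay system: MrgX1-expressing HEK293 cells / Amount: fifteen thousand cells per well / Doses: test compound in the initial addition of three / Timing: cells plated overnight, dye loaded 0.5 h 37 °C, 0.5 h room temperature / Technique: kinetic calcium dye fluorescence, Fluo-4 NW / Control set: positive and negative controls per plate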
MrgX1 allo act = allosterically activates human MrgX1 receptor signaling | MrgX1-HEK293, Fluo-4 calcium flux, FDSS; hits give high values | B-score at 10 µM | Q96LB2 | hit rate 0.63% among 310,000 | AID 588675;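 active = plate-corrected calcium response at least 3 library SD above typical, normal starting fluorescence, not activating the receptor alone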;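 note: compound read alongside a low EC10 to EC30 dose of BAM8-22 agonist; peak minus trough fluorescence over baseline measured at the second addition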
The depositor's hits bear a star; i = inactive; / = no result shown.

SMILES	RGS4 act	MrgX1 antag	RGS4 inh	MrgX1 ag	MrgX1 allo act
O=C(CC(Nc1ccc(F)cc1)c1ccccc1)c1ccccc1 (configuration not stated)	i	i	i	i	i
COc1cc(/C=N/NC(N)=S)ccc1OCC(=O)Nc1ccc(C)cc1	i	-5.5*	i	i	i
COc1cc(CC(=O)OCC(=O)N2C(C)CCCC2C)cc(OC)c1OC (configuration not stated)	i	i	i	i	i
CCCCn1c(N)c(N(CCC(C)C)C(=O)c2ccc3c(c2)OCO3)c(=O)[nH]c1=O	i	-5.7*	i	i	i
O=C(NCc1cccc(F)c1F)C1CCC(=O)N(C2CCCCCC2)C1 (configuration not stated)	i	i	i	i	i
O=C(c1ccccc1Cl)N(Cc1ccc(Br)cc1)N1C(=O)CCCC1=O	i	i	i	i	i
COc1ccc(Cc2nc3ccc(C(=O)NCCCSC)cc3o2)cc1OC	i	i	i	i	i
Cc1ccc(-c2nnn(CC(=O)N3CCN(c4ccccc4)CC3)n2)o1	-7.6*	i	i	i	i
N#CCCCN1C(=O)C(=C(C#N)C#N)c2ccccc21	i	i	i	33*	i
Cc1ccccc1Cn1cc(NC(=O)c2nc3ncccn3n2)cn1	i	i	i	i	i
N#Cc1cc(N)ccc1Sc1ccc(Cl)cc1	-7*	i	i	i	i
O=C1C2C3C=CC(CO)(O3)C2C(=O)N1c1ccccc1-c1ccccc1 (configuration not stated)	/	i	/	34*	i
C/C(=N\NC(=O)c1ccc(Cn2cc(Br)cn2)o1)c1cccc(NC(=O)C(C)C)c1	i	i	i	i	i
O=C(Cc1ccccc1)NNC(=S)NC(=O)c1cccs1	i	i	i	60*	i
COc1cc(C2C(C#N)=C(N)OC3=C2C(=O)CC(C)(C)C3)c([N+](=O)[O-])cc1OC (configuration not stated)	i	i	i	29*	i
O=C(Nc1ccncc1)c1ccc(Cl)c(S(=O)(=O)N2CCCCC2)c1	i	i	i	i	i
O=C(CCCN1C(=O)S/C(=C/C=C/c2ccccc2)C1=O)Nc1ccc(C(=O)O)cc1	i	i	i	i	i
O=C(CSc1ncnc2c1cnn2-c1ccccc1)NC1CCCC1	i	i	i	i	i
Cc1ccc2cc(C=O)c(Cl)nc2c1	i	i	i	i	7.3*
Cc1c(Br)c([N+](=O)[O-])nn1CCCC(=O)N1CCN(c2ccccc2)CC1	i	i	i	i	i
COc1ccccc1-c1nnn(CC#N)n1	i	-7.5*	i	i	i
COc1ccccc1OCC(=O)Nc1nnc(C2CCCC2)s1	i	i	i	i	i
COCCCNc1oc(COc2ccc(Cl)cc2Cl)nc1C#N	i	i	i	i	i
O=C(CCc1nc2sc3c(c2c(=O)[nH]1)CCCC3)N1CCN(c2ccccc2)CC1	i	-7.2*	i	i	i
Cc1cc(/C=C2\SC(=S)NC2=O)c(C)[nH]1	i	i	i	38*	i
SMILES	RGS4 act	MrgX1 antag	RGS4 inh	MrgX1 ag	MrgX1 allo act
CCOc1ccc(N2CC(=O)Nc3ccccc3NCC2=O)cc1	i	-5.9*	i	i	i
Cc1oc(-c2ccccc2Cl)nc1CN1CCCC1c1ccc(F)cc1 (configuration not stated)	i	i	i	i	i
Cc1c(NS(=O)(=O)c2cccc(C(=O)NCc3ccc(Cl)cc3)c2)c(=O)n(-c2ccccc2)n1C	i	-6*	i	i	i
CCN(CC)S(=O)(=O)c1cccc(C(=O)/C=C2/N(C)c3ccccc3C2(C)C)c1	-7*	i	i	i	i
O=C(c1cncc(Br)c1)N1CCN(S(=O)(=O)c2ccc(Cl)cc2)CC1	i	i	i	i	i
CCCCn1c(N)c(N(CCOC)C(=O)COC(=O)CCOc2ccccc2)c(=O)[nH]c1=O	i	i	i	i	i
COc1cccc(C(=O)Nc2ccc(NC(C)=O)cc2)c1	i	i	i	i	i
CCN(CC)C(=O)COc1coc(CN2CCN(c3ccccc3F)CC2)cc1=O	i	i	i	i	i
Cc1cc(C)c2sc(N(CCCN(C)C)C(=O)c3ccc(S(=O)(=O)N4CCc5ccccc5C4)cc3)nc2c1	i	-7.5*	i	i	i
CC(=O)NNC(=S)NC(=O)C(c1ccccc1)c1ccccc1	i	i	i	35*	i
CCOC(=O)C1=C(C)N=c2s/c(=C\c3ccc(C(=O)O)cc3)c(=O)n2C1c1ccc(F)cc1 (configuration not stated)	-7.4*	-4.8*	i	i	i
O=C(O)Cn1cnc2c(oc3ccccc32)c1=O	i	i	i	i	i
Cc1nc(N/N=C/c2ccc(O)cc2O)cc(N2CCOCC2)n1	-7.6*	i	i	i	i
COc1ccc(N=c2oc3ccccc3cc2C(=O)Nc2ccccn2)cc1OC	i	i	i	i	i
CCc1occc(=O)c1Oc1cc(NN2CCCCC2)c([N+](=O)[O-])cc1[N+](=O)[O-]	-8.2*	i	i	i	i
Cc1cc(NCc2ccccc2)n2ncc(-c3ccccc3)c2n1	-8.7*	i	i	i	i
CCN(CC)c1ccc(C=C2C(=O)OC3(CCCCC3)OC2=O)cc1	i	i	i	33*	i
CCn1cc(C(=O)O)c(=O)c2cc(F)c(N/N=C/c3ccccc3[N+](=O)[O-])cc21	-9.4*	i	i	i	i
Cc1ccc(CNC(=O)C2CCCN2S(=O)(=O)c2ccc(F)cc2)cc1 (configuration not stated)	i	i	i	i	i
CCC1(CC)C(=O)C2=C3C1[C@H](C(=O)OC)CC(C(=O)OC)C[C@H]3[C@H]1C(=O)N(c3ccccc3)C(=O)[C@H]1[C@H]2C (some centres not stated)	i	i	i	i	i
Cc1cccc(C(=O)Nc2scc(CC(C)C)c2C(=O)O)c1	i	i	i	i	i
O=C(Nc1ccccc1)C1CCOC1=O (configuration not stated)	i	i	i	i	i
